Screening results from PubChem BioAssay.
Shown are actives, neighbours in structure and some others; about 3% of the full set was active somewhere.
SR-BI DiI-HDL act: SR-BI HDL lipid transfer activation; CHO ldlA[mSR-BI] cells, DiI-HDL uptake fluorescence, 3 h; 100 = double the neutral-control signal; activation, % at 12.5 µM; hit rate 0.096% among 320,000;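 active = mean replicate activation of at least 60% and every replicate at or above 60%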;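 also: 0% = median plate neutral-control signal and 100% = twice that signal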
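system = CHO ldlA[mSR-BI] cells, LDL receptor-null, SR-BI overexpressing | medium = Ham's F12 with 0.5% BSA, HEPES 25 mM, pH 7.4 | probe or stimulus = DiI-HDL 10 µg/mL | compound dosing = single-point compound dose | incubation = compound exposure 3 h, 37 °C | technique = DiI fluorescence, bottom read | read-out = cell-associated DiI fluorescence as measure of HDL uptake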
FID counter: displaces DNA intercalator in HCV helicase counter-screen. AID 1845. hit rate 0.17% among 290,000. DNA fluorescent intercalator displacement, fluorescence. inhibition, % at 7.9 µM; in the data active = inhibition above about 37%;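 also: 0% = vehicle and 100% = reference compound; higher means more ethidium bromide displaced from hairpin DNA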
ANO1 block: blocks the mouse calcium-activated chloride channel TMEM16A | HEK293 TMEM16A/YFP iodide influx fluorescence, ionomycin | Q8BHY3 | hit rate 1.2% among 310,000 | normalized B-score (activity score, 25-100; higher = stronger inhibition) at 10 µM;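 active = ratio plate-corrected score three or more library SD toward inhibition, starting fluorescence score within five deviations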;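 also: score derived from kinetic fluorescence span divided by baseline fluorescence per well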
Target sequence (Q8BHY3 whole entry, looked up): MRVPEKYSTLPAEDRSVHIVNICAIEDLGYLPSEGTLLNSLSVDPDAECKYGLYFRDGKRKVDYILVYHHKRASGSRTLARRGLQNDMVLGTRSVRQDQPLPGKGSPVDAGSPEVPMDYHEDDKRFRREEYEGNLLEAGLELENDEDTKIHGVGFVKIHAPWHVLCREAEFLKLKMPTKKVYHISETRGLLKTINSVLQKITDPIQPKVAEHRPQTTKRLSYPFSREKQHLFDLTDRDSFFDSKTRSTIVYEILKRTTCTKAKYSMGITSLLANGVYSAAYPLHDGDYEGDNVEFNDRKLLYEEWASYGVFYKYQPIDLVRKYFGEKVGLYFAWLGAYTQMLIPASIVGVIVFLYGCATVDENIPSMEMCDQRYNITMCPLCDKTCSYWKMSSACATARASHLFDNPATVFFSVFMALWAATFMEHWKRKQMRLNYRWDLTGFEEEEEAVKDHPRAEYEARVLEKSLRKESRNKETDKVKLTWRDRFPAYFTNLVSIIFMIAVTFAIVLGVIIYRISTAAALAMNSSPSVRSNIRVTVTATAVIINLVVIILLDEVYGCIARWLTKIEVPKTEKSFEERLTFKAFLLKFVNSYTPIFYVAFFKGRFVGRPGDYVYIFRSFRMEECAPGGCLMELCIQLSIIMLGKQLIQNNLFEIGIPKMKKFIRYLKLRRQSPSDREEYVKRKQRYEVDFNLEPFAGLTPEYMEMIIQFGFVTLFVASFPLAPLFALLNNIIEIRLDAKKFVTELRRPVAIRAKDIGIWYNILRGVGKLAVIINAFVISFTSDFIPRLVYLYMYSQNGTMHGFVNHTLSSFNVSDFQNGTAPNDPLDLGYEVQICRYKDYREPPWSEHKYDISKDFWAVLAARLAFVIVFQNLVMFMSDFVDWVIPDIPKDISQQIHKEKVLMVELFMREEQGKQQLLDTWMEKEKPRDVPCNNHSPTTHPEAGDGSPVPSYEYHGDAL
TMEM16A act: mouse TMEM16A channel activation, primary screen; hit rate 0.3% among 340,000; Q8BHY3; B-score at 10 µM; HEK293 TMEM16A/YFP-H148Q/I152L, iodide quench fluorescence; active compounds read low; AID 623877;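 active = fluorescence-ratio B-score plate-corrected deviation score at least 3 library SD below zero, with starting fluorescence score within 5 deviations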;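 also: channel opened by trigger with iodide after compound preincubation; score built on the fluorescence ratio of max minus min over baseline; more negative score means more quench and so TMEM16A activation or potentiation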
SR-BI DiI inh: mouse SR-BI HDL lipid transfer inhibition; Q61009; ldlA[mSR-BI] CHO cells, DiI-HDL uptake fluorescence, 3 h; inhibition, % at 12.5 µM; hit rate 0.96% among 320,000; AID 488896;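 active = mean replicate inhibition of at least 70% and a set share of replicates each scoring 70 or more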;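 also: 0% = median of neutral control wells and 100% = median of positive control wells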
Kir21 block: Kir2.1 (mouse) channel inhibition. HEK293-Kir2.1, FluxOR thallium flux fluorescence; active compounds read low. B-score at 10 µM. hit rate 0.85% among 310,000. AID 1672;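 active = fluorescence ratio B-score at or below minus 3 SD of library scores, with starting-brightness B-score within 2 SD, cut at about -4.2 in these data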;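 also: channel flux triggered by added potassium and thallium sulfate stimulus; B-score of peak minus minimum fluorescence over baseline after thallium stimulus; more negative B-score means stronger Kir2.1 block with less thallium influx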
* hit, by the source's call.

CCC(=O)NC(=S)Nc1cccc(NC(=O)CC)c1 was read as SR-BI DiI-HDL act -8, FID counter 3, ANO1 block inactive, TMEM16A act inactive, SR-BI DiI inh 8 and Kir21 block 1.6.
`CCCCOc1ccc(-c2ncc(N)cn2)cc1` gave SR-BI DiI-HDL act 313*, FID counter -6, ANO1 block inactive, TMEM16A act inactive, SR-BI DiI inh -313 and Kir21 block 0.05.
For CN(C)CCOC1c2ccccc2CCc2ccc3ccccc3c21 (configuration not stated) the results were SR-BI DiI-HDL act 436*, ANO1 block inactive, TMEM16A act inactive, SR-BI DiI inh -436 and Kir21 block -2.9.
`COc1ccc(/C=C/C(=O)Oc2cccc(/C=N/NC(=O)Cc3ccc(Br)cc3)c2)cc1` gave SR-BI DiI-HDL act -27, FID counter -4, ANO1 block inactive, TMEM16A act inactive, SR-BI DiI inh 27 and Kir21 block 0.2.
Cc1oc(-c2ccccc2)cc1C(=O)NCc1ccncc1 was read as SR-BI DiI-HDL act -14, FID counter -4, ANO1 block inactive, TMEM16A act inactive, SR-BI DiI inh 14 and Kir21 block 0.3.
For C#CCOCCOCCOCCNc1nc(N2CCN(C(=O)[C@H](CCCCN)n3cc(C(N)CC(C)C)nn3)CC2)nc(N2CCN(C(=O)[C@H](CCC(=O)O)n3cc(C(N)[C@H](C)CC)nn3)CC2)n1 (some centres not stated) the results were SR-BI DiI-HDL act 16, FID counter 30, ANO1 block inactive, TMEM16A act inactive, SR-BI DiI inh -16 and Kir21 block 0.44.
O=S(=O)(NCCc1cccs1)c1ccc(Br)cc1 was read as FID counter -9, ANO1 block inactive, TMEM16A act inactive and Kir21 block -5.3*.
Screening COc1ccc(NC(=O)CSc2nc3ccccc3c(=O)n2CCCN2CCC(C)CC2)c(OC)c1 returned SR-BI DiI-HDL act 3, FID counter 12, ANO1 block inactive, TMEM16A act inactive, SR-BI DiI inh -3 and Kir21 block -3.
c1ccc(CN=C(NCc2ccccc2)NCc2ccccc2)cc1 was read as SR-BI DiI-HDL act 19, TMEM16A act inactive and SR-BI DiI inh -19.
`O=C(Nc1ccc(Cl)cn1)C1CCCN(c2ncnc3c2nc2n3CCCCC2)C1` (configuration not stated) gave SR-BI DiI-HDL act -45, FID counter -33, ANO1 block inactive, TMEM16A act inactive, SR-BI DiI inh 45 and Kir21 block 0.2.
For COc1cc(CNc2ccc(O)cc2)cc(Br)c1OCc1ccccc1 the results were SR-BI DiI-HDL act -45, FID counter 6, ANO1 block inactive, TMEM16A act inactive, SR-BI DiI inh 45 and Kir21 block -0.52.
For CN1CCC(Oc2ccc(Sc3ccccc3)cc2)CC1 the results were SR-BI DiI-HDL act 31, FID counter 15, ANO1 block inactive, TMEM16A act inactive, SR-BI DiI inh -31 and Kir21 block -7.5*.
For Cc1c(NC(=O)c2cc(-c3ccccc3)nc3ccccc23)c(=O)n(-c2ccccc2)n1C the results were SR-BI DiI-HDL act -77, TMEM16A act inactive and SR-BI DiI inh 77*.
`Cc1ccnc(Nc2nc(-c3sc(C)nc3C)cs2)c1` gave SR-BI DiI-HDL act -51, ANO1 block inactive, TMEM16A act inactive, SR-BI DiI inh 51 and Kir21 block 0.76.
`CCCCN(C(=O)C1CCN(C(=O)c2ccccc2C)CC1)c1c(N)n(CCCC)c(=O)[nH]c1=O` gave SR-BI DiI-HDL act 22, FID counter -16, ANO1 block inactive, TMEM16A act inactive, SR-BI DiI inh -22 and Kir21 block 1.3.
For COc1ccc(NC(=O)c2cc(S(=O)(=O)N3CCCCC3)ccc2C)cc1S(=O)(=O)N1CCOCC1 the results were SR-BI DiI-HDL act -22, TMEM16A act inactive and SR-BI DiI inh 22.
For O=[N+]([O-])c1cc([N+](=O)[O-])c2c(=Nc3ccccc3)n(-c3ccccc3)n(O)c2c1 the results were SR-BI DiI-HDL act -75, FID counter 13, ANO1 block inactive, TMEM16A act inactive, SR-BI DiI inh 75* and Kir21 block -0.25.
CC1CCc2c(sc(NC(=O)c3ccc(-c4ccccc4[N+](=O)[O-])o3)c2C#N)C1 (configuration not stated) was read as SR-BI DiI-HDL act -90, FID counter 1, ANO1 block inactive, TMEM16A act inactive, SR-BI DiI inh 90* and Kir21 block 0.42.
